Here are results for 29 compounds from ChEMBL document CHEMBL2169737, “Catechol pyrazolinones as trypanocidals: fragment-based design, synthesis, and pharmacological evaluation of nanomolar inhibitors of trypanosomal phosphodiesterase B1” (J Med Chem, 2012).

Data set [1] concerns the target T1, Class 1 phosphodiesterase PDEB1 (Trypanosoma brucei, UniProt Q8WQX9).
T1 sequence (Q8WQX9 whole entry): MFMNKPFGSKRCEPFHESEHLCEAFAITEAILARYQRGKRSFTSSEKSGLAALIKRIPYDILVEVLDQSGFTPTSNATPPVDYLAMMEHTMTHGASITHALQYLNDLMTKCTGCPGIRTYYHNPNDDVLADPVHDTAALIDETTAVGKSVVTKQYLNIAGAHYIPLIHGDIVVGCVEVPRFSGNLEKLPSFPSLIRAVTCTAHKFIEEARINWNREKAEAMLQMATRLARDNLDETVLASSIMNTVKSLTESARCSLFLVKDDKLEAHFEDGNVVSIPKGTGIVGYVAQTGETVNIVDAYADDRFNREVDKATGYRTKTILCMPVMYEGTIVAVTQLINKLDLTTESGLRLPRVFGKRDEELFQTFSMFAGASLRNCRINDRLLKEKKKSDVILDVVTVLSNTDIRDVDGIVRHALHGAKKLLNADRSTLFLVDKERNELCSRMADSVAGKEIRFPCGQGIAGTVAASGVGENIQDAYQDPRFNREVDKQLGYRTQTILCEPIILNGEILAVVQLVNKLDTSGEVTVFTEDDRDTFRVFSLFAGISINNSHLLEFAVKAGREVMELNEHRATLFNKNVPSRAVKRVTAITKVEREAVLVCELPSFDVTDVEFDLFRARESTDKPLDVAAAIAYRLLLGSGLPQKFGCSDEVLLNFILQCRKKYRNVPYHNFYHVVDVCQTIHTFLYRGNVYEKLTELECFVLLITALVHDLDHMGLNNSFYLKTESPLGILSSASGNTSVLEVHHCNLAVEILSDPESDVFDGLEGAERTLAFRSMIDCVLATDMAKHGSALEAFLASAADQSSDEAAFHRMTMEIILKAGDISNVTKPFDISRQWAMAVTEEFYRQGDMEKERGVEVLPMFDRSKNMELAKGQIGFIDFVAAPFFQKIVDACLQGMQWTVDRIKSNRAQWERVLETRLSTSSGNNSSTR
The data set can be described thus: Inhibition of Trypanosoma brucei recombinant TbrPDEB1 expressed in Sf21 insect cells assessed as reduction of [3H]-cAMP hydrolysis by scintillation proximity assay. The method, boiled down:
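Full-length PDEs used as supernatants of sonicated overexpressing cells: Sf21 for TbrPDEB1 and hPDE4A1/4B1/4C1/4D3, yeast for TbrPDEB2. Inhibition of ³H-cAMP hydrolysis measured by scintillation proximity assay with 0.5 μM cAMP substrate, in at least duplicates. Enzyme adjusted for <20% substrate consumption; blanks used denatured protein. IC50 obtained by nonlinear regression of dose-response curves.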

A short description of data set [2]: Cytotoxicity against human MRC5 cells after 72 hrs by resazurin assay. Type of data set: cell-based.
Data set [3] deals with Trypanosoma brucei brucei. Kind of data set: microbe, parasite or virus in culture. The conditions noted are these: Squib-427, 72 h.

SMILES strings stand for the structures. pIC50: −log10 of the molar value.

As for `COc1ccc(C2=NN(C(C)C)C(=O)C2(C)C)cc1Cl`, the pIC50 in data set [1] was below 5.00.
Same read-out and setting: with `COc1ccc(C2=NN(C3CCCCCC3)C(=O)C2(C)C)cc1OCc1ccc(C#N)cc1` the figure was 6.00.
As to `COc1ccc(C2=NN(C(C)C)C(=O)C2(C)C)cc1OCc1cc(C)on1`, the CC50 at 72 h in data set [2] was above 64 µM. For the same compound, the pIC50 in data set [1] was 5.30; in data set [3], 4.48.
As to `COc1ccc(C2CNC(=O)C2)cc1OC1CCCC1` (stereo unspecified) [ROLIPRAM], in data set [1], the negative logarithm of the IC50 (pIC50) was below 4.00.
Consider `COc1ccc(C2=NN(C(C)C)C(=O)C2(C)C)cc1OCc1ccccn1`, for which the pIC50 in data set [1] is 5.60.
Consider `COc1ccc(C2=NN(C(C)C)C(=O)C2(C)C)cc1O`, for which the negative logarithm of the IC50 (pIC50) in data set [1] is below 5.00.
Still for that read-out and setting: next, `COc1ccc(C2=NNC(=O)C2(C)C)cc1OCc1ccccc1`: 5.20.
`COc1ccc(COc2cc(C3=NN(C4CCCCCC4)C(=O)C3(C)C)ccc2OC)cc1` had a CC50 at 72 h in data set [2] above 64 µM. For the same compound, the figures for the pIC50 in data set [1] and in data set [3] were 6.10 and 5.00, respectively.
Turning to `COc1ccc(C2=NNC(=O)C2(C)C)cc1OC1CCCC1`, in data set [1], the pIC50 was 4.92.
As for `COc1ccc(C2=NN(C3CCCCCC3)C(=O)C2(C)C)cc1OCc1ccccn1`, the negative-log IC50 (pIC50) in data set [1] is 6.30.
`COc1ccc(C2=NN(C3CCCCCC3)C(=O)C2(C)C)cc1OCc1ccccc1` returned a CC50 at 72 h in data set [2] above 64 µM. The pIC50 in data set [1] was 6.30; in data set [3], 5.20.
For `COc1ccc(C2=NN(C3CCCCCC3)C(=O)C2(C)C)cc1O`, the pIC50 in data set [1] is below 5.00.
On the same count and under the same terms, with `COc1ccc(C2=NN(C3CCCCCC3)C(=O)C2(C)C)cc1OCc1cc(C)on1` the figure was 6.20; with `COc1ccc(CCOc2cc(C3=NN(C4CCCCCC4)C(=O)C3(C)C)ccc2OC)cc1`, 6.20; with `COc1ccc(C2=NN(C3CCCCCC3)C(=O)C2(C)C)cc1OC1CCCC1`, 6.39.
Same read-out and setting: with `COc1ccc(C2=NN(C3CCCCCC3)C(=O)C2(C)C)cc1OCc1cccc2ccccc12` the figure was 6.60; with `COc1ccc(C2=NN(C3CCCCCC3)C(=O)C2(C)C)cc1OCCCCOc1ccc(C#N)cc1`, 6.80.
On the same count and under the same terms, next, `COc1ccc(C2=NN(C(C)C)C(=O)C2(C)C)cc1OCc1ccc(C#N)cc1`: 5.70; `COc1ccc(CCOc2cc(C3=NN(C(C)C)C(=O)C3(C)C)ccc2OC)cc1`: 6.08.
Regarding `COc1ccc(C2=NN(C(C)C)C(=O)C2(C)C)cc1OCc1cccc2ccccc12`, in data set [1], the pIC50 was 6.10.
The same measure, in the same setting: next, `COc1ccc(C2=NN(C(C)C)C(=O)C2(C)C)cc1OCc1ccccc1`: 6.00; `COc1ccc(C2=NN(C(C)C)C(=O)C2(C)C)cc1Br`: below 5.00; `COc1ccc(C2=NN(C)C(=O)C2(C)C)cc1OCc1ccccc1`: 5.00.
For the compound `COc1ccc(C2=NNC(=O)C2(C)C)cc1Cl`, the negative-log IC50 (pIC50) in data set [1] is below 5.00.
With `COc1ccc(COc2cc(C3=NN(C(C)C)C(=O)C3(C)C)ccc2OC)cc1`, the CC50 at 72 h in data set [2] is above 64 µM. Moreover, the pIC50 in data set [1] is 5.70; in data set [3] it was 4.49.
Take `COc1ccc(C2=NN(C3CCCCCC3)C(=O)C2(C)C)cc1Br`: the pIC50 in data set [1] is 5.60.
As for `COc1ccc(C2=NN(C(C)C)C(=O)C2(C)C)cc1OCCCCOc1ccc(C#N)cc1`, the pIC50 in data set [1] is 5.30.
In data set [2], `COc1ccc(C2=NNC(=O)C2(C)C)cc1Br` had a CC50 at 72 h above 64 µM. Also, the negative-log IC50 (pIC50) is below 5.00 in data set [1] and below 4.19 in data set [3].
Taken in the same sequence, the figures for `COc1ccc(C2=NN(C3CCCCCC3)C(=O)C2(C)C)cc1Cl` were 32 µM, 5.70 and 5.00.
